In ChEMBL document CHEMBL4513216, “Probing the Open Global Health Chemical Diversity Library for Multistage-Active Starting Points for Next-Generation Antimalarials” (ACS Infect Dis, 2020):

assay: Toxicity liver stage against HepG2, at 10uM; type: cell-based; set-up: test concentration 10 uM, cell line HepG2-A16-CD81EGFP; conditions: human, HepG2-A16-CD81EGFP cells; read-out: INHIBITION
How it was run: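 Uninfected HepG2-A16-CD81EGFP cells, 3 × 10^3 per well, 1536-well, plated on prespotted compound at 10 μM final, parasite-free screening media added to match infected plates; puromycin 10 μM positive, DMSO 0.5% negative; run in parallel with 48 h PbLuc assay at 37 °C, 5% CO2; viability by CellTiter-Glo luminescence, normalized to controls.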

Compound | cytotoxicity at 10 µM
CCOc1ccnc(N2CCN(C(=O)c3cc(Cl)c[nH]3)CC2)n1 | -9.29%
CC1CCCN(CC(=O)N2CCC(c3ncc4c(n3)CCNC4)CC2)C1 (stereo not given) | 7.62%
COc1c(CNCc2ccc(CN3CCOCC3)cc2)c(C)nn1C | -11.8%
Cc1nn(CC(C)C)cc1S(=O)(=O)N(C)Cc1nonc1C | 11.3%
CC(=O)N1CCCN(S(=O)(=O)c2cc3ccccc3o2)CC1 | 18.8%
CCn1cc(Br)c(C(=O)NCc2cnn(C)c2)n1 | -11.9%
COCCC1(CO)CCCN(C(=O)CCC(F)(F)F)C1 (stereo not given) | -2.86%
CC1CCCCN1C(=O)CN1CCN(c2ccc3nncn3n2)CC1 (stereo not given) | 1.48%
CN(C)[C@@H]1CCN(C(=O)CC2CC2)[C@H]1Cc1cnn(C)c1 | -67.3%
CCN(C(C)=O)C(c1ccc(Cl)cc1)c1ccccn1 (stereo not given) | -4.29%
O=C(CCc1cccc(C2CCNCC2)n1)N1CCCCC1 | -4.78%
CCNC(=O)COc1ccc(C(=O)NC(C)CCc2ccco2)cc1 (stereo not given) | 12.2%
COc1ccc(-c2ccccc2CN)c(OC)c1 | 7.35%
CCc1nc(C)c(CN2CCN(c3ncnc4c(C)csc34)CC2)[nH]1 | 17.6%
Cc1nn(C)cc1-c1ccnc(N(C)Cc2cnn(C)c2)n1 | 19.9%
CO[C@@H]1CCN(S(=O)(=O)c2cccs2)[C@H]1Cc1cccnc1 | -80.3%
CCNc1ncc(-c2cc(-c3ccn(C)c3)nc(N)c2C#N)cn1 | 7.14%
COc1ccc(OCCNC(=O)c2ccc3c(=O)[nH][nH]c(=O)c3c2)cc1 | -4.83%
CN(CC(=O)NCc1ccco1)Cc1nc2c(s1)CCCC2 | 13.6%
CC(=O)N1CCC(NC[C@H]2Cn3c(-c4ccccc4)cnc3CO2)CC1 | -5.04%
Cc1ccccc1S(=O)(=O)NC(=O)C1(c2ccccc2)CCC1 | -6.9%
CN(Cc1cccnc1)[C@@H]1CN(Cc2ccccn2)[C@@H]2CCCO[C@H]12 | -0.0545%
CC(C)[C@H]1CN(S(=O)(=O)c2cccnc2)C[C@@H]1N | 1.31%
CC(C1CC1)N(C(=O)NCCCn1nc2ccccn2c1=O)C1CC1 (stereo not given) | -21.4%
Cc1ccc(C(N)=O)cc1NCCOc1cccc(C#N)c1 | 2.87%
Cc1ncc(C(=O)N2CCC(C(=O)NC3CCCC3)C2)c(C)n1 (stereo not given) | 6.3%
O=C(NCCO)C1(Cc2cc(-c3ccc(F)cc3F)no2)CCOCC1 | 0.333%

Compound | cytotoxicity at 10 µM
NCC1CCCCN1Cc1cc(O)c2cccc(F)c2n1 (stereo not given) | -18.2%
O=C(CCc1cc(Cl)no1)N1CCN(CCn2cncn2)CC1 | -1.84%
Cc1cn2nc(N(C)C3CCCN(c4cccnn4)C3)sc2n1 (stereo not given) | 4.29%
O=C(c1ccoc1)N1CCC2(CC1)C(=O)Nc1ccccc12 | -13.6%
CNC(=O)[C@@H](c1ccccc1)N1CCC[C@H]1C(=O)NC1CCCCC1 | 2.35%
O=C(Cc1cccs1)N1CCCCC1c1ccn2ccnc2n1 (stereo not given) | -6.58%
CNC(=O)C(C)S(=O)(=O)Cc1csc(-c2cccs2)n1 (stereo not given) | -11.9%
CCN(CC)C(=O)NC(C)c1ccc(Oc2cccnc2)c(F)c1 (stereo not given) | 17.4%
O=C(c1ccccc1O)N1CCN(C(=O)C2CCC2)CC1 | 2.42%
O=S(=O)(CCN1CCCCC1Cn1cccn1)c1ccccc1 (stereo not given) | -8.66%
CC(C)c1nc(CN2CCCC2Cn2cncn2)no1 (stereo not given) | -7.3%
CN(C(=O)c1cccc(C(=O)NS(C)(=O)=O)c1)c1ccccc1 | -2.35%
CNC(=O)[C@H]1C[C@H]2OCC[C@H]2N(Cc2ccc(F)cc2)C1 | 3.42%
CCN(CC)C(CNS(=O)(=O)c1ccc(C(N)=O)cc1)c1ccco1 (stereo not given) | -8.64%
COCc1ccc(CNCc2c(C)nn(C)c2N(C)C)cc1 | -16%
c1cnc(N2CCCn3c(nnc3Cn3cccn3)C2)nc1 | -1.58%
CC(=O)N1CCC(c2n[nH]cc2-c2ccnc(N)c2)C1 (stereo not given) | 0.355%
CC(=O)N1CCCC2(C1)CN(C(=O)C1CCCCC1)CCO2 (stereo not given) | 2.08%
CC(=O)N1CCO[C@@H]2CN(S(=O)(=O)c3ccccc3F)C[C@@H]2C1 | 12.6%
c1cc(CN2CCOC[C@H]2c2nc(-c3ccncc3)c[nH]2)ccn1 | -2.65%
Cc1nc(O)ccc1C(=O)N1CCCC1c1nc(-c2ccccc2)n[nH]1 (stereo not given) | 0.636%
CCc1nc(C)c([C@H]2CN(C)C[C@@H]2C(=O)Nc2ccc(OC)cc2)[nH]1 | -6.66%
CCCS(=O)(=O)N1C[C@@H]2CN(Cc3cccs3)CCO[C@@H]2C1 | -145%
CCc1nc(CN2CCCN(c3cnc4ccccc4n3)CC2)no1 | 22%
Cc1cc(NC(=O)CN2CCc3cncnc3C2)on1 | -17.6%
N#Cc1ccccc1NC(=O)C1CN(C(=O)c2ccc3c(c2)OCO3)C1 | -8.64%
FCCOc1cccc(NCc2c[nH]nc2-c2cccnc2)c1 | 1.14%

Compound | cytotoxicity at 10 µM
COc1ccc(Cl)cc1S(=O)(=O)N(C)CC(=O)Nc1cccnc1 | 0.192%
CCn1nc(C)cc1C(=O)N1C[C@@H]2C[C@@H](c3nc(C)cs3)O[C@@H]2C1 | 3.39%
Cc1ccc(C(=O)NCCCN(C)S(C)(=O)=O)c(=O)[nH]1 | -5.89%
COCCNC(=O)c1ccccc1-n1cc(CN)cn1 | -23.6%
CN1CCN(CCCNS(=O)(=O)Cc2ccccc2F)CC1 | -11.1%
Cc1csc(CNC(=O)N2CCN(Cc3ccco3)CC2)n1 | 0.702%
CC(=O)N1CC[C@H](c2nc3cc(F)ccc3o2)C1 | 0.835%
Cn1ccnc1COc1ccc(CN2CCC(C(N)=O)CC2)cc1 | -4.47%
CN(Cc1cccc(O)c1)C(=O)Nc1cccnc1N1CCCC1 | -0.565%
O=C(c1cccs1)N1C[C@@H]2OCCN(CC3CCCO3)[C@@H]2C1 (stereo not given in full) | -2.24%
CC(O)CN1CCC(CNCc2cn(-c3ccccc3)nn2)CC1 (stereo not given) | 3.31%
COc1ccc(CCCC(=O)N2CCCC(n3cccn3)C2)cc1 (stereo not given) | -7.36%
O=C(c1ccccn1)N1C[C@H]2CCC[C@@]2(COCC2CCOCC2)C1 | -76.3%
O=C(c1ccsc1)N1CCC2(CC1)CCN(S(=O)(=O)C1CC1)CC2 | -109%
Cc1ccc(N2C[C@H]3CCC[C@@H](CN4CCOCC4)[C@H]3C2)nn1 | 10.7%
Cc1nc(C)n(CC2CCCN(CCC(=O)Nc3cc(C)on3)C2)n1 (stereo not given) | -1.68%
CC(Nc1ccc(CCN2CCOCC2)cc1)C(=O)N(C)CCC#N (stereo not given) | -8.93%
Cc1cccc(NC(=O)C2(n3cnnn3)CCCCC2)n1 | -1.05%
O=C(c1cnccn1)N1CCc2c(COCC3CC3)cncc2C1 | -72.4%
Cc1nc(CCNC(=O)CC2CCN(C(C)C)CC2)sc1Cl | -194%
Oc1cccc(CN2C[C@@H]3CC[C@H]2CN(Cc2ccc(F)cc2)C3)c1 | -135%
CN1CCN([C@@H]2CN(C(=O)c3cc4ccc(F)cc4[nH]3)C[C@H]2O)CC1 | -10.4%
Cc1ncsc1CN1C[C@@H]2COC[C@]2(C(=O)NCc2ccccn2)C1 | -108%
COc1ccccc1-c1ncc(CN2CCCC(CCC(N)=O)C2)s1 (stereo not given) | -6.34%
O=C(NCC1CCOC1)Nc1ccc(Oc2cccc(F)c2)nc1 (stereo not given) | -5.01%
CC(C)(C)c1cc(CN2CCOC(CCc3ccccc3)C2)n[nH]1 (stereo not given) | -5.34%
